The record followed here is ChEMBL document CHEMBL1124650, “Structure-activity relationships among methoctramine-related polymethylene tetraamines. Chain-length and substituent effects on M-2 muscarinic receptor blocking activity” (J Med Chem, 1989).

A value given as a limit tells only on which side of the number the result lay.

Common to all, as to conditions: read-out: pA2 (converted)
Assay [1] deals with Muscarinic acetylcholine receptor M2 (Cavia porcellus). Briefly: Antagonist potency against carbachol induced inhibition of electrically stimulated guinea pig atria Muscarinic acetylcholine receptor.
The target in assay [2] is T1, Muscarinic acetylcholine receptor M3 (Cavia porcellus, UniProt Q8VH26). In words: (§1) Antagonist potency against carbachol induced contractions of isolated guinea pig ileum Muscarinic acetylcholine receptor. The format is functional, tissue-based. The method in brief: (§2)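 Mounted in PSS at 37 °C with isotonic recording and 30 min equilibration. Carbachol curves (0.01-10 μM) were run at 30-min intervals, the second serving as control. A repeat curve followed 30 min antagonist incubation. pA2 came from Schild plots constrained to slope -1.0, using three antagonist concentrations each tested ≥5 times.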
T1 sequence (Q8VH26 whole entry): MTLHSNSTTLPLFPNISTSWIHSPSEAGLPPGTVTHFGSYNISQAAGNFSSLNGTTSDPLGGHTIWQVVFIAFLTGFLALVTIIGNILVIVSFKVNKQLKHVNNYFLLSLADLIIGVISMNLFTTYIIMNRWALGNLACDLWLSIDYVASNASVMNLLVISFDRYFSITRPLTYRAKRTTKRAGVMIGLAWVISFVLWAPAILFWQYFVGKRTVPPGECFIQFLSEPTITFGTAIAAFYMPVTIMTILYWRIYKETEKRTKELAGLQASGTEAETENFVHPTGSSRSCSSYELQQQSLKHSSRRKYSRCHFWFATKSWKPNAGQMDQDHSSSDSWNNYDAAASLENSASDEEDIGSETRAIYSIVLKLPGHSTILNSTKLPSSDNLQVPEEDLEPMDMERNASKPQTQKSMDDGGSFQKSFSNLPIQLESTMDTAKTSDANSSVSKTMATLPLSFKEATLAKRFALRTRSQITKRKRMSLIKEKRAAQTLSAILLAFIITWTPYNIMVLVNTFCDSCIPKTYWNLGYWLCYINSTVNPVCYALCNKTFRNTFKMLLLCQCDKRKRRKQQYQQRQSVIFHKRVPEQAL

Assay [3] deals with Muscarinic acetylcholine receptor M2 (Cavia porcellus). In words: Antagonist potency against muscarinic receptors was assed by antagonism of carbachol induced inhibition of electrically stimulated guinea pig atria.
The target of assay [4] is T1, Muscarinic acetylcholine receptor M3. Described as §1. The class given is functional, tissue-based. This is another data set of the same source.
Assay [5] has as its target Muscarinic acetylcholine receptor M2 (Cavia porcellus). Briefly: Antagonist potency against carbachol induced inhibition of electrically stimulated guinea pig atria Muscarinic acetylcholine receptor. The source holds these as a separate data set.
For assay [6], the target named is T1, Muscarinic acetylcholine receptor M3. Briefly: Antagonist potency against carbachol induced contractions of isolated guinea pig ileum Muscarinic acetylcholine receptor; Inactive up to 10 uM. The format is functional, tissue-based. The method in brief: as §2
Assay [7] concerns the target Muscarinic acetylcholine receptor M2 (Cavia porcellus). Briefly: Antagonist potency against carbachol induced inhibition of electrically stimulated guinea pig atria Muscarinic acetylcholine receptor. This is another data set of the same source.

`Clc1ccc(CNCCCCCCNCCCCCCCCNCCCCCCNCc2ccc(Cl)cc2)cc1`: the values for the Kb in assay [1] and in assay [2] were 178 nM and 2340 nM, respectively.
Turning to `COc1ccccc1CNCCCCCCCNCCCCCCCCNCCCCCCCNCc1ccccc1OC`, the results for the Kb in assay [1] and in assay [2] were 27.5 nM and 646 nM, respectively.
In the case of `COc1ccccc1CN(C)CCCCCCNCCCCCCCCNCCCCCCN(C)Cc1ccccc1OC`, the Kb was 166 nM in assay [3] and more than 10000 nM in assay [4].
Consider `COc1ccccc1CNCCCCCNCCCCCCCCNCCCCCNCc1ccccc1OC`, for which the Kb in assay [1] was 162 nM; in assay [2] it was 2450 nM.
On to `c1ccc(CNCCCCCCNCCCCCCCCNCCCCCCNCc2ccccn2)nc1`, for which the values for the Kb in assay [3] and in assay [4] were 53.7 nM and 3310 nM, respectively.
The matching figures for `Cc1ccc(CNCCCCCCNCCCCCCCCNCCCCCCNCc2ccc(C)o2)o1`: 8.91 nM and 708 nM.
`Fc1ccc(CNCCCCCCNCCCCCCCCNCCCCCCNCc2ccc(F)cc2)cc1`: the Kb in assay [1] is 129 nM; in assay [2], 2400 nM.
As for `COc1ccccc1CNCCCCCCNCCCCCCCCCCCNCCCCCCNCc1ccccc1OC`, the figures for the Kb in assay [1] and in assay [2] were 37.2 nM and 2290 nM, respectively.
The matching figures for `COc1ccccc1CNCCCCCCNCCCCCCCCCCCCCNCCCCCCNCc1ccccc1OC`: 95.5 nM and 1230 nM.
The matching figures for `Cc1ccc(CNCCCCCCNCCCCCCCCNCCCCCCNCc2ccc(C)cc2)cc1`: 166 nM and 2340 nM.
As for `c1cncc(CNCCCCCCNCCCCCCCCNCCCCCCNCc2cccnc2)c1`, the Kb is 288 nM in assay [3] and 4900 nM in assay [4].
As to `Clc1ccccc1CNCCCCCCNCCCCCCCCNCCCCCCNCc1ccccc1Cl`, the Kb was 66.1 nM in assay [1] and 2820 nM in assay [2].
As to `c1coc(CNCCCCCCNCCCCCCCCNCCCCCCNCc2ccco2)c1`, the Kb was 851 nM in assay [2] and 9.12 nM in assay [5].
Take `COc1cccc(CNCCCCCCNCCCCCCCCNCCCCCCNCc2cccc(OC)c2)c1`: the Kb in assay [1] is 151 nM; in assay [2] it was 3890 nM.
On to `CSc1ccccc1CNCCCCCCNCCCCCCCCNCCCCCCNCc1ccccc1SC`, for which the Kb in assay [1] was 26.9 nM; in assay [2] it was 589 nM.
Take `O=[N+]([O-])c1ccc(CNCCCCCCNCCCCCCCCNCCCCCCNCc2ccc([N+](=O)[O-])cc2)cc1`: the Kb in assay [1] is 95.5 nM; in assay [2], 1320 nM.
The matching figures for `c1ccc(CNCCCCCCNCCCCCCCCNCCCCCCNCc2ccccc2)cc1`: 83.2 nM and 2190 nM.
As for `COc1ccccc1CNCCCCCCNCCCCCCCCCCCCCCNCCCCCCNCc1ccccc1OC`, in assay [2], the Kb is 1410 nM.
As to `Cc1ccccc1CNCCCCCCNCCCCCCCCNCCCCCCNCc1ccccc1C`, the Kb was 58.9 nM in assay [1] and 2000 nM in assay [2].
Regarding `COc1ccccc1CNCCCCCCN(C)CCCCCCCCN(C)CCCCCCNCc1ccccc1OC`, the Kb is 10.2 nM in assay [3] and 417 nM in assay [4].
For `COc1ccc(CNCCCCCCNCCCCCCCCNCCCCCCNCc2ccc(OC)cc2)cc1`, the figures for the Kb in assay [1] and in assay [2] were 141 nM and 2750 nM, respectively.
As to `COc1ccccc1CNCCCCCCNCCCCCCCCNCCCCCCNCc1ccccc1OC` [METHOCTRAMINE], the Kb in assay [2] is 832 nM.
In the case of `COc1ccccc1CN(C)CCCCCCN(C)CCCCCCCCN(C)CCCCCCN(C)Cc1ccccc1OC`, the Kb in assay [6] is more than 10000 nM; in assay [3], 162 nM.
Turning to `Clc1cccc(CNCCCCCCNCCCCCCCCNCCCCCCNCc2cccc(Cl)c2)c1`, the values for the Kb in assay [2] and in assay [7] were 2290 nM and 186 nM, respectively.
